Reference: ChEMBL document CHEMBL3259592, “Synthesis and structure-activity relationship of dihydrobenzofuran derivatives as novel human GPR119 agonists” (Bioorg Med Chem Lett, 2014)
The source made the active and inactive calls. The rule behind the calls is not given here.

How the values were obtained:
[1] = biological target: T1, Glucose-dependent insulinotropic receptor (Homo sapiens, UniProt Q8TDV5); assay: Agonist activity at human GPR119 expressed in HEK293 cells co-expressing Flp-In-T-Rex assessed as cAMP accumulation after 60 mins; type: functional, cell-based
T1 sequence (Q8TDV5 whole entry): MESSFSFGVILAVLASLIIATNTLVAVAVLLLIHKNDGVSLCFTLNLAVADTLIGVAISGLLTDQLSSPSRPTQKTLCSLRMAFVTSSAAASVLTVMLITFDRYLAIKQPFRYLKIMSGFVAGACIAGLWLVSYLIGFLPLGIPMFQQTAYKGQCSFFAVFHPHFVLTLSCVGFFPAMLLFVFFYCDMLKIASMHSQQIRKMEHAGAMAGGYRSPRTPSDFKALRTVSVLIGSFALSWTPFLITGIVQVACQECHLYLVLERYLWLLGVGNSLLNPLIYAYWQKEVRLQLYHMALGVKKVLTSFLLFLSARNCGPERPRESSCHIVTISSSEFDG
How it was run: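 Tetracycline-inducible human GPR119 cell line, plated at 7.5 × 10⁵ cells/well 24 h before assay in DMEM with 10% FBS and 1 ng/ml tetracycline. Medium was then swapped for PBS assay buffer containing 25 mM HEPES (pH 7.4), 12 mM glucose, 0.01% FAF-BSA and 0.1 mM IBMX. Cells were exposed to compound for 60 min, then lysed. cAMP was read by enzyme fragment complementation fluorescence; EC50 and Emax reported.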

[2] = biological target: T2, Glucose-dependent insulinotropic receptor (Homo sapiens) (UniProt Q8TDV5); assay: Intrinsic activity at human GPR119 expressed in HEK293 cells co-expressing Flp-In-T-Rex assessed as cAMP accumulation after 60 mins relative to propan-2-yl 4-({6-[(2-fluoro-4-methanesulfonylphenyl)amino]pyrimidin-4-yl}oxy)piperidine-1-carboxylate; type: functional, cell-based
T2 sequence (whole entry): T1 sequence (Q8TDV5 whole entry)
How it was run: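 Tetracycline-inducible human GPR119 cells plated 7.5 × 10⁵/well 24 h ahead in growth medium (DMEM, 10% FBS) with 1 ng/ml tetracycline. Compound exposure 60 min, then lysis; cAMP read by enzyme fragment complementation fluorescence. EC₅₀ and Emax derived.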

[3] = Metabolic stability in human liver microsomes assessed as compound remaining after 10 mins; type: ADME; conditions: read-out: Stability
[4] = Metabolic stability in mouse liver microsomes assessed as compound remaining after 10 mins; type: ADME; conditions: read-out: Stability
[5] = biological target: Glucose-dependent insulinotropic receptor (Homo sapiens) (UniProt Q8TDV5); assay: Agonist activity at human GPR119 expressed in HEK293 cells co-expressing Flp-In-T-Rex assessed as cAMP accumulation after 60 mins
[6] = Aqueous solubility of the compound at pH 6.5; type: physicochemical
[7] = Inhibition of CYP450 (unknown origin); type: ADME; conditions: human
[8] = Permeability of the compound by PAMPA; type: physicochemical
[9] = biological target: T3, Nuclear receptor subfamily 1 group I member 2 (Homo sapiens, UniProt O75469); assay: Transactivation of PXR (unknown origin)
T3 sequence (O75469 whole entry): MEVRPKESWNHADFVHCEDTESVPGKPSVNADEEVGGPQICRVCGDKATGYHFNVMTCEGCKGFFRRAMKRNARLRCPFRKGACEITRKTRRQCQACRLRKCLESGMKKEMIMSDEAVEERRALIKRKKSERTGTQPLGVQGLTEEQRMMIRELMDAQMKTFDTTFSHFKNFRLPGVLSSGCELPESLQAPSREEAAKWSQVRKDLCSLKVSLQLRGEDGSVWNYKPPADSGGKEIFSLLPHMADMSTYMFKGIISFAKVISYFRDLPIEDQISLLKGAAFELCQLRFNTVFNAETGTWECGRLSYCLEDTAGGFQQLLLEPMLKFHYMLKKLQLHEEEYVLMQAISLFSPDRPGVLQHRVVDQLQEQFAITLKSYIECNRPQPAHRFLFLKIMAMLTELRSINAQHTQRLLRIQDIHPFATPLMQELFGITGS

Row | SMILES | EC50 [1] [nM] | Emax [2] [%] | remaining at 10 min [3] [%] | remaining at 10 min [4] [%] | Activity [5] | solubility ([6]; buffer) | inhibition (INH) [7] | solubility ([6]; aqueous, read-out: solubility) [µg/mL] | permeability [8] | Activity [9]
1 | CCCc1cnc(N2CCC(C3Cc4cc(C5=CCN(S(=O)(=O)CCCCO)CC5)cc(F)c4O3)CC2)nc1 (racemic) | 60 | 98 | 73 | 59 | – | – | – | – | – | –
2 | CCCc1cnc(N2CCC(C3Cc4cc(C5=CCN(S(=O)(=O)CCC)CC5)ccc4O3)CC2)nc1 (racemic) | 82 | 107 | 71 | 58 | Active | – | – | – | – | –
3 | CCCc1cnc(N2CCC(C3Cc4cc(C5CCN(S(=O)(=O)CCC)CC5)ccc4O3)CC2)nc1 (racemic) | 386 | 43 | 70 | 52 | – | – | – | – | – | –
4 | CCCc1cnc(N2CCC(C3(C)Cc4cc(C5=CCN(S(=O)(=O)CCCCO)CC5)ccc4O3)CC2)nc1 (racemic) | 28 | 67 | 67 | 70 | – | – | – | – | – | –
5 | CCCc1cnc(N2CCC(C3Cc4cc(N5CCN(S(=O)(=O)CCC)CC5)ccc4O3)CC2)nc1 (racemic) | 544 | 74 | 82 | 44 | – | – | – | – | – | –
6 | CCCc1cnc(N2CCC(C3(C)Cc4cc(C5=CCN(S(=O)(=O)CCC)CC5)ccc4O3)CC2)nc1 (racemic) | 70 | 48 | 68 | 52 | – | – | – | – | – | –
7 | CCCS(=O)(=O)N1CC=C(c2ccc3c(c2)CC(C2CCN(c4ncc(C(F)(F)F)cn4)CC2)O3)CC1 (racemic) | 14 | 118 | 58 | – | Active | Insoluble | – | – | – | –
8 | CCCS(=O)(=O)N1CC=C(c2ccc3c(c2)CC(C2CCN(c4ccc(C(F)(F)F)cn4)CC2)O3)CC1 (racemic) | 34 | 99 | 47 | 46 | Active | – | – | – | – | –
9 | CCCc1cnc(N2CCC(C3(C)Cc4cc(C5=CCN(S(=O)(=O)CCCO)CC5)ccc4O3)CC2)nc1 (racemic) | 78 | 78 | 72 | 42 | – | – | – | – | – | –
10 | CCCS(=O)(=O)N1CC=C(c2ccc3c(c2)CC(C2CCN(C(=O)OC4CCCCC4)CC2)O3)CC1 (racemic) | 51 | 56 | – | – | Active | – | – | – | – | –
11 | CCCc1cnc(N2CCC(C3Cc4cc(-c5ccc(S(C)(=O)=O)cc5F)ccc4O3)CC2)nc1 (racemic) | 541 | 53 | – | – | – | – | – | – | – | –
12 | CCCS(=O)(=O)N1CC=C(c2ccc3c(c2)CC(C2CCN(S(=O)(=O)CCC)CC2)O3)CC1 (racemic) | 1000 | 43 | – | – | Active | – | – | – | – | –
13 | CCCS(=O)(=O)N1CC=C(c2ccc3c(c2)CC(C2CCN(C(=O)OC(C)C)CC2)O3)CC1 (racemic) | 103 | 61 | 10 | 12 | Active | – | – | – | – | –
14 | CCCc1cnc(N2CCC(C3Cc4c(ccc(C5=CCN(S(=O)(=O)CCC)CC5)c4F)O3)CC2)nc1 (racemic) | 5 | 123 | 87 | 78 | – | – | Not Active | < 1 | permeable | Not Active
15 | CCCc1cnc(N2CCC(C3Cc4c(F)c(C5=CCN(S(=O)(=O)CCCO)CC5)cc(F)c4O3)CC2)nc1 (racemic) | 16 | 86 | 89 | 82 | – | – | – | – | – | –
16 | CCCS(=O)(=O)N1CC=C(c2ccc3c(c2)CC(C2CCN(Cc4ccccc4)CC2)O3)CC1 (racemic) | 521 | 88 | – | – | Active | – | – | – | – | –
17 | CCCc1cnc(N2CCC(C3Cc4cc(C5=CCN(S(=O)(=O)CCCO)CC5)cc(F)c4O3)CC2)nc1 (racemic) | 122 | 92 | 100 | 60 | – | – | – | – | – | –
18 | CCCS(=O)(=O)N1CC=C(c2ccc3c(c2)CC(C2CCN(c4ncc(C5CC5)cn4)CC2)O3)CC1 (racemic) | 67 | 85 | 58 | 3 | Active | – | – | – | – | –
19 | CCCc1cnc(N2CCC(C3Cc4c(F)c(C5=CCN(S(=O)(=O)CCC(C)(C)O)CC5)cc(F)c4O3)CC2)nc1 (racemic) | 101 | 82 | 55 | 61 | – | – | – | – | – | –
20 | CCCc1cnc(N2CCC(C3Cc4cc(C5=CCN(S(=O)(=O)CCC)CC5)cc(F)c4O3)CC2)nc1 (racemic) | 62 | 93 | 97 | 74 | – | – | – | – | – | –
21 | CCCS(=O)(=O)N1CC=C(c2ccc3c(c2)CC(C2CCN(c4ncc(Cl)cn4)CC2)O3)CC1 (racemic) | 78 | 88 | 48 | 45 | Active | – | – | – | – | –
22 | CCCc1cnc(N2CCC(C3Cc4c(F)c(C5=CCN(S(=O)(=O)CCC)CC5)cc(F)c4O3)CC2)nc1 (racemic) | 2 | 119 | 78 | 80 | – | – | Not Active | < 1 | permeable | Not Active
